EDmin and Change data for 29 compounds are collected here from ChEMBL document CHEMBL1126632, “Synthesis and dopamine antagonist activity of 2-thioether derivatives of the ergoline ring system” (J Med Chem, 1993).

Type in all cases: functional
In assay [1] the test system is Rattus norvegicus. In words: Conditioned avoidance response in rats after oral administration. The procedure, abridged: (§1)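 Wistar rats (120-130 g) trained in a shuttle box to cross on a 5-s buzzer; failure within 1 s after the buzzer gave a mild shock. Only well-conditioned animals were used, in groups of five, dosed orally 1 h 50 min before testing. After 10-min habituation they were tested for 20 min. Blockade = shocks received as % of stimuli; EDmin reported.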

In another assay the test system is Mus musculus. In words: Tested for the apomorphine climbing behavior in mice after oral administration. The procedure, abridged: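 Female TO mice (20-25 g), groups of eight, dosed orally with compound or vehicle, then habituated 60 min in wire-mesh cylinders. Apomorphine 2.5 mg/kg sc given; from 10 min later, climbing scored 0-4 (paws on cage) at 5-min intervals for 20 min.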

Assay [2] has as its system Rattus norvegicus. In words: Compound was tested for the presence of catalepsy (CAT) in rats after oral administration. Put shortly:
(§2)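 Wistar rats (180-190 g), groups of eight, compound given orally in distilled water or 0.5% carboxymethyl cellulose. Front paws placed on a 1.5 cm rod 7 cm high at 0.5, 1, 1.5, 2, 3, 4 and 5 h; time held recorded up to 20 min and scored 0-5. Maximum score per animal summed (group maximum 40); EDmin = lowest dose exceeding a threshold score.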

For assay [3], the system named is Rattus norvegicus. Kind of assay: Percent change in serum prolactin in adult male Dawley rats after intraperitoneal administration. The procedure, abridged:
(§3)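 Adult male Sprague-Dawley rats, groups of 10, given compound in 0.5% lactic acid or vehicle ip 2 h before decapitation. Trunk blood clotted at 4 °C and centrifuged. Serum prolactin measured by NIAMDD radioimmunoassay kit against rat prolactin reference NIAMDD-RP-1. Result expressed as % change from controls run in the same experiment. Means compared by Student's test.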

The test system of assay [4] is Rattus norvegicus. In words: % change in serum prolactin in adult male Dawley rats after intraperitoneal administration. Put shortly:
as §3

The test system of assay [5] is Rattus norvegicus. In words: Tested for the presence of catalepsy(CAT) in rats after oral administration. The procedure, abridged: as §2
Assay [6] relates to Rattus norvegicus. Kind of assay: Compound was tested for the Conditioned avoidance response (CAR) in rats after oral administration; ip administration.
Assay [7] deals with Rattus norvegicus. Kind of assay: Compound was tested for the presence of catalepsy (CAT) in rats after oral administration; ip administration.
Assay [8] concerns Rattus norvegicus. Kind of assay: Tested for the amphetamine induced stereotyped behavior in rats after oral administration. The procedure, abridged: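 Wistar rats, groups of eight, given d-amphetamine sulfate 10 mg/kg ip 1 h after test compound. Stereotypy scored 1-8 at eight time points up to 4 h, and the group mean taken at each time. EDmin = lowest dose reducing stereotypy by more than 25% versus amphetamine-treated controls.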

Assay [9] is filed under the species Rattus norvegicus. In words: Compound was tested for the % change in serum prolactin in adult male Dawley rats.(not significant). The procedure, abridged:
as §3

The species entered for assay [10] is Rattus norvegicus. In words: Compound was tested for the Conditioned avoidance response (CAR) in rats. Put shortly:
as §1

Bounds are passed on as bounds.

`CCCN1C[C@H](C)C[C@@H]2c3cccc4[nH]c(SC)c(c34)C[C@H]21` displayed an EDmin with Rattus norvegicus [1] of more than 50 mg/kg.
In the case of `CSc1c2c3c(cccc3n1CO)[C@H]1C=C(C)CN(C)[C@@H]1C2`, the figures for the EDmin in the assay on Mus musculus, in the assay on Rattus norvegicus [1] and in the assay with Rattus norvegicus [2] were more than 100 mg/kg, 20 mg/kg and 80 mg/kg, respectively. Moreover, the Change with Rattus norvegicus [3] amounted to 91%.
Consider `CC1=C[C@@H]2c3cccc4[nH]c(S(C)(=O)=O)c(c34)C[C@H]2N(C)C1`, for which the EDmin in the assay on Mus musculus is more than 100 mg/kg; in the assay with Rattus norvegicus [1], more than 50 mg/kg. In addition, the Change with Rattus norvegicus [4] was found to be 30%.
The like results for `CSc1[nH]c2cccc3c2c1C[C@H]1NCC(C)=C[C@H]31` were, in that order, 50 mg/kg, more than 50 mg/kg and 24%.
Consider `CCCCCCSc1[nH]c2cccc3c2c1C[C@@H]1[C@@H]3C=C(C)CN1C`, for which the EDmin is more than 100 mg/kg in the assay on Mus musculus and 50 mg/kg with Rattus norvegicus [1]. The Change in the assay with Rattus norvegicus [3] is reported as -4%.
As for `CCSc1[nH]c2cccc3c2c1C[C@@H]1[C@@H]3C=C(C)CN1C`, the results for the EDmin with Mus musculus, in the assay on Rattus norvegicus [5] and with Rattus norvegicus [1] were more than 100 mg/kg, 40 mg/kg and 25 mg/kg, respectively. The Change with Rattus norvegicus [3] was found to be 67%.
On to `CC1=C[C@@H]2c3cccc4[nH]c(Sc5ccc(Cl)cc5)c(c34)C[C@H]2N(C)C1`, for which the EDmin was more than 100 mg/kg with Mus musculus and 100 mg/kg in the assay on Rattus norvegicus [1].
Consider `CCN1CC(C)=C[C@@H]2c3cccc4[nH]c(SC)c(c34)C[C@H]21`, for which the EDmin is 100 mg/kg in the assay with Mus musculus and 25 mg/kg in the assay with Rattus norvegicus [1]. In addition, in the assay with Rattus norvegicus [3], the Change is -65%.
Take `C[C@H]1C[C@@H]2c3cccc4[nH]c(Sc5ccccc5)c(c34)C[C@H]2N(C)C1`: the EDmin in the assay on Mus musculus and with Rattus norvegicus [1] was more than 50 mg/kg each time. Further, the Change in the assay with Rattus norvegicus [3] was determined as 15%.
With `CCCSc1[nH]c2cccc3c2c1C[C@@H]1[C@@H]3C=C(C)CN1C`, the EDmin in the assay with Mus musculus is more than 50 mg/kg.
In the case of `CSc1[nH]c2cccc3c2c1C[C@@H]1[C@@H]3C=C(CO)CN1C`, the EDmin in the assay with Mus musculus is more than 25 mg/kg; in the assay with Rattus norvegicus [6], 6 mg/kg; in the assay with Rattus norvegicus [7], 12.5 mg/kg. For the same compound, the Change in the assay on Rattus norvegicus [3] was found to be 481%.
For the compound `COc1ccc(Sc2[nH]c3cccc4c3c2C[C@@H]2[C@@H]4C=C(C)CN2C)cc1`, the figures for the EDmin in the assay with Mus musculus and in the assay on Rattus norvegicus [1] were more than 100 mg/kg and more than 80 mg/kg, respectively. In addition, the Change with Rattus norvegicus [4] worked out at 31%.
On to `CC1=C[C@@H]2c3cccc4[nH]c(SCc5ccccc5)c(c34)C[C@H]2N(C)C1`, for which the EDmin with Mus musculus stood at 100 mg/kg; in the assay with Rattus norvegicus [5], 80 mg/kg; in the assay on Rattus norvegicus [1], 25 mg/kg. Besides, the Change in the assay on Rattus norvegicus [4] is -9%.
In the case of `CC1=C[C@@H]2c3cccc4[nH]c([S+](C)[O-])c(c34)C[C@H]2N(C)C1` (stereo partly specified), the EDmin was more than 100 mg/kg in the assay on Mus musculus and more than 50 mg/kg in the assay on Rattus norvegicus [1]. For the same compound, the Change with Rattus norvegicus [3] is reported as 98%.
`C[C@@H]1C[C@@H]2c3cccc4[nH]cc(c34)C[C@H]2N(C)C1`: the EDmin in the assay with Rattus norvegicus [1] is more than 40 mg/kg.
For `CN1CCN(C2=Nc3cc(Cl)ccc3Nc3ccccc32)CC1` [CLOZAPINE], the EDmin with Mus musculus amounted to 20 mg/kg; in the assay on Rattus norvegicus [1], 30 mg/kg; in the assay with Rattus norvegicus [8], 40 mg/kg; in the assay on Rattus norvegicus [2], 80 mg/kg. Also, the Change in the assay with Rattus norvegicus [3] is reported as 1.6%.
In turn, `CCCN1CC(C)=C[C@@H]2c3cccc4[nH]c(SC)c(c34)C[C@H]21` had an EDmin with Mus musculus of more than 50 mg/kg. Also, the Change in the assay on Rattus norvegicus [3] is -74%.
Take `CN(C)CCCN1c2ccccc2Sc2ccc(Cl)cc21` [CHLORPROMAZINE]: the EDmin in the assay with Rattus norvegicus [1] and in the assay with Rattus norvegicus [2] was 10 mg/kg throughout.
As to `CSc1[nH]c2cccc3c2c1C[C@@H]1[C@@H]3C=C(C)CN1C`, the EDmin in the assay on Mus musculus was found to be 50 mg/kg; in the assay on Rattus norvegicus [5], 10 mg/kg; with Rattus norvegicus [1] it was 2.5 mg/kg; in the assay with Rattus norvegicus [8], 5 mg/kg. For the same compound, the Change in the assay with Rattus norvegicus [3] is reported as 532%.
Turning to `CSc1c2c3c(cccc3n1C)[C@H]1C=C(C)CN(C)[C@@H]1C2`, the EDmin in the assay on Mus musculus and with Rattus norvegicus [1] was 100 mg/kg each time. In addition, the Change in the assay filed under Rattus norvegicus [9] is recorded as -23%.
In the case of `O=C(CCCN1CCC(O)(c2ccc(Cl)cc2)CC1)c1ccc(F)cc1` [HALOPERIDOL], the EDmin in the assay on Mus musculus stood at 1 mg/kg; in the assay on Rattus norvegicus [1], 0.5 mg/kg; in the assay on Rattus norvegicus [2] it was 0.5 mg/kg. Also, the Change in the assay on Rattus norvegicus [3] was found to be 1413%.
Consider `CSc1[nH]c2cc(O)cc3c2c1C[C@@H]1[C@@H]3C=C(C)CN1C`, for which the EDmin with Mus musculus, in the assay with Rattus norvegicus [6] and with Rattus norvegicus [7] was 25 mg/kg each time. Besides, in the assay with Rattus norvegicus [3], the Change is on record as -50%.
In the case of `CC1=C[C@@H]2c3cccc4[nH]c(SC(C)C)c(c34)C[C@H]2N(C)C1`, the EDmin in the assay listed under Rattus norvegicus [10] was determined as 2.5 mg/kg; in the assay with Rattus norvegicus [1] it was 10 mg/kg; in the assay on Rattus norvegicus [8], 10 mg/kg. Besides, in the assay on Rattus norvegicus [3], the Change was found to be 132%.
With `C[C@@H]1C[C@@H]2c3cccc4[nH]c(Sc5ccccc5)c(c34)C[C@H]2N(C)C1`, the figures for the EDmin in the assay filed under Rattus norvegicus [10], in the assay on Rattus norvegicus [1] and in the assay with Rattus norvegicus [8] were 10 mg/kg, 20 mg/kg and 20 mg/kg, respectively. Besides, the Change with Rattus norvegicus [3] worked out at 106%.
The compound `C[C@H]1C[C@@H]2c3cccc4[nH]cc(c34)C[C@H]2N(C)C1` displayed an EDmin in the assay on Rattus norvegicus [1] of more than 50 mg/kg.
On to `CSc1[nH]c2cccc3c2c1C[C@@H]1[C@@H]3C[C@@H](C)CN1C`, for which the EDmin was 40 mg/kg in the assay on Mus musculus, 20 mg/kg in the assay with Rattus norvegicus [5], 5 mg/kg in the assay with Rattus norvegicus [1] and 5 mg/kg in the assay on Rattus norvegicus [8]. Also, the Change in the assay with Rattus norvegicus [3] was 570%.
Compound `CCCSc1[nH]c2cccc3c2c1C[C@@H]1[C@@H]3C[C@@H](C)CN1C` displayed an EDmin with Rattus norvegicus [1] of more than 50 mg/kg. Further, the Change in the assay on Rattus norvegicus [3] was 76%.
On to `CSc1[nH]c2cccc3c2c1C[C@@H]1[C@@H]3C[C@H](C)CN1C`, for which the figures for the EDmin with Mus musculus and in the assay on Rattus norvegicus [1] were more than 25 mg/kg and 40 mg/kg, respectively. Moreover, the Change in the assay on Rattus norvegicus [3] came to 63%.
Take `CC1=C[C@@H]2c3cccc4[nH]c(Sc5ccccc5)c(c34)C[C@H]2N(C)C1`: the EDmin with Mus musculus was 25 mg/kg; in the assay with Rattus norvegicus [5], 10 mg/kg; in the assay with Rattus norvegicus [1], 2.5 mg/kg; in the assay with Rattus norvegicus [8], 20 mg/kg. Further, the Change with Rattus norvegicus [3] was 141%.
